1 compound from ChEMBL document CHEMBL1177679, “Design and synthesis of novel benzimidazole derivatives as inhibitors of hepatitis B virus” (Bioorg Med Chem, 2010) can be followed below.

Data set [1] in a line: Selectivity index, ratio of CC50 for human HepG2(2.2.15) cells to IC50 for Hepatitis B virus. It counts as functional. In short, it runs like this: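 SI calculated as CC50 (MTT, HepG2.2.15, 8 days) divided by IC50 for inhibition of cytoplasmic HBV-DNA synthesis (fluorescent PCR) in the same cells.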
For data set [2], the system named is Hepatitis B virus. As to the kind of experiment: Antiviral activity against Hepatitis B virus infected in human HepG2(2.2.15) cells assessed as inhibition of viral cytoplasmic DNA synthesis after 8 days by RT-PCR analysis. It counts as functional, organism-based. The note with it: HepG2 2.2.15, 192 h.
Data set [3] can be described thus: Cytotoxicity against human HepG2(2.2.15) cells after 8 days by MTT assay. It counts as cell-based. In short, it runs like this: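 HepG2.2.15 cells in triplicate, exposed 8 days to various doses; media-only controls. MTT (5 g/L) added 4 h before end, cells lysed with 10% SDS/50% DMF pH 7.2, OD read at 570 nm 6 h later.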
On the technique in general: Formazan colour is commonly taken as a measure of viable cells.

For `Nc1ccn([C@@H]2CS[C@H](CO)O2)c(=O)n1` [LAMIVUDINE], the “Selectivity Index” value in data set [1] is given as 31.3. Moreover, the IC50 (usually the concentration at which inhibition is half-maximal) in data set [2] came to 160 nM. Besides, the 50% cytotoxic concentration (CC50) – broadly, the concentration that lowers cell viability or growth by half – at 192 h in data set [3] stood at 5000 nM.
